According to paper PMC2692831 (Chemistry & biology, 2009):

Experiments:
[1] = system: CFA model of inflammatory pain; assay: CFA model of inflammatory pain, mechanical allodynia; assay type: in vivo, rat; details: for effect on mechanical allodynia in rats not treated with PF-3845: SR141716 10 mg/kg, SR144528 30 mg/kg, i.p.
Summary of the method: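 Male Sprague-Dawley rats (200–250 g) received 0.15 ml CFA into the left hind paw plantar surface. On day 5, mechanical paw withdrawal thresholds were taken with von Frey hairs by the Dixon up-down method. Test compound was then given orally (1–30 mg/kg) in 5% N,N-dimethylacetamide/95% (40% 2-hydroxypropyl-β-cyclodextrin in water), and thresholds were re-measured 4 hr post-dose. Naproxen (10 mg/kg p.o.) served as reference. n=8/group; ANOVA, unpaired t-tests.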

[2] = molecular target: T1, FAAH (Homo sapiens, UniProt O00519); assay: FAAH inhibition kinetics, enzyme-coupled assay with oleamide as substrate; assay type: biochemical
T1 sequence (O00519 1-579): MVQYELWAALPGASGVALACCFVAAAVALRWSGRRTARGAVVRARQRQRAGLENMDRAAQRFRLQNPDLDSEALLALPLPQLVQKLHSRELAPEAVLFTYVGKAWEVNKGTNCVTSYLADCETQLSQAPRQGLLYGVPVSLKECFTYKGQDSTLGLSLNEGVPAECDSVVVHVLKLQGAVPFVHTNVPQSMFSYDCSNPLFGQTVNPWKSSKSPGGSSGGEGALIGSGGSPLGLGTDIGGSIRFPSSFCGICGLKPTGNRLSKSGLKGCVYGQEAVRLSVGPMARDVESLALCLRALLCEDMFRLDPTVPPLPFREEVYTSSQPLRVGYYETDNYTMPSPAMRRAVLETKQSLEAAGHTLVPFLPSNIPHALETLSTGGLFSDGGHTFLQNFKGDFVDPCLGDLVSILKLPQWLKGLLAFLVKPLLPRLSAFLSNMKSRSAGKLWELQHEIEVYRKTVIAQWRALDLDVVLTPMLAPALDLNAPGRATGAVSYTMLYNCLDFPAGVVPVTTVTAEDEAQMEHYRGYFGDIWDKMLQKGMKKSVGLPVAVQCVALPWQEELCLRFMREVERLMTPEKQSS

[3] = molecular target: T1, FAAH; assay: Inhibitor potency; assay type: biochemical; details: read-out: kinact/Ki hFAAH
Summary of the method: (§1)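 Purified recombinant FAAH (human, rat, or humanized rat h/rFAAH) in an enzyme-coupled assay with oleamide as substrate. FAAH hydrolysis releases ammonia, which is coupled to stoichiometric NAD+ formation, read continuously. NAD+ production is linear over 40 min without inhibitor. Test compound is added from a DMSO stock. kinact and Ki are derived from progress curves and saturation plots fitted to a covalent inactivation model.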

[4] = molecular target: T2, rFAAH (Rattus norvegicus, UniProt P97612); assay: Inhibitor potency; assay type: biochemical; details: read-out: kinact/Ki rFAAH
T2 sequence (P97612 1-579): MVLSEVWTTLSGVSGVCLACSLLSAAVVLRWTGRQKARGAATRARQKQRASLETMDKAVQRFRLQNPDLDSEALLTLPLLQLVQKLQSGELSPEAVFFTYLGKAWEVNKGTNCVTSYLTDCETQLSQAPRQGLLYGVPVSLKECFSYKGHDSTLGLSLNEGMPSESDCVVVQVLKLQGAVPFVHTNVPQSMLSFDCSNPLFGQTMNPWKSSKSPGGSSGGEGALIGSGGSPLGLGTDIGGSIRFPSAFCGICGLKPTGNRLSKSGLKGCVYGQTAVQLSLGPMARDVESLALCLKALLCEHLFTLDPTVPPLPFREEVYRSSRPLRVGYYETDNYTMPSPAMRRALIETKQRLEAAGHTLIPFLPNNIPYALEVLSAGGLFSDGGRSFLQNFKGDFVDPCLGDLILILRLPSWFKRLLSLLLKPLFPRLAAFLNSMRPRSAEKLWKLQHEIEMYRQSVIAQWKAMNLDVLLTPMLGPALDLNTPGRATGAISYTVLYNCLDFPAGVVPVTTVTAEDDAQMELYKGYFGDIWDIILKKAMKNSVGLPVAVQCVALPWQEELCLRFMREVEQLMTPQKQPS
Summary of the method: as §1

[5] = molecular target: T3, h/rFAAH ('humanized' rat-FAAH) (Rattus norvegicus, UniProt P97612, A377T/F194Y/I491V/L192F/S435N/V495M); assay: Inhibitor potency; assay type: biochemical; details: read-out: kinact/Ki h/rFAAH
T3 sequence (P97612 30-579 L192F/F194Y/A377T/S435N/I491V/V495M limits assumed): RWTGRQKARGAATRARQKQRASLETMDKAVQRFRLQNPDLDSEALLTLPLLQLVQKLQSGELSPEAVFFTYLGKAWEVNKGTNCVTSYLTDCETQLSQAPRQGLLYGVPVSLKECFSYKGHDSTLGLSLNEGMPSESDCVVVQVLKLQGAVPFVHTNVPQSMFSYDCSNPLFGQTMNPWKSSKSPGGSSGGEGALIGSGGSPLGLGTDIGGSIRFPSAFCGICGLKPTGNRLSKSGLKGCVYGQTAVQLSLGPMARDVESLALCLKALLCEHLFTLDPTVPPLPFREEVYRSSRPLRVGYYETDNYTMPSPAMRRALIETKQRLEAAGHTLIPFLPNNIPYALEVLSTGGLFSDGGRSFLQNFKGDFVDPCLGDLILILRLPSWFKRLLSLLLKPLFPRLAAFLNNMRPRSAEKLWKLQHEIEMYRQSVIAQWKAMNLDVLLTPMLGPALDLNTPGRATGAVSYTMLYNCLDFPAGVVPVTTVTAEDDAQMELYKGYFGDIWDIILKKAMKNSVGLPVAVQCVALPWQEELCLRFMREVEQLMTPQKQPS
Summary of the method: as §1

[6] = molecular target: T4, human FAAH-2 (Homo sapiens, UniProt Q6GMR7); assay: Inhibition of FAAH-2; assay type: biochemical
T4 sequence (Q6GMR7 1-532): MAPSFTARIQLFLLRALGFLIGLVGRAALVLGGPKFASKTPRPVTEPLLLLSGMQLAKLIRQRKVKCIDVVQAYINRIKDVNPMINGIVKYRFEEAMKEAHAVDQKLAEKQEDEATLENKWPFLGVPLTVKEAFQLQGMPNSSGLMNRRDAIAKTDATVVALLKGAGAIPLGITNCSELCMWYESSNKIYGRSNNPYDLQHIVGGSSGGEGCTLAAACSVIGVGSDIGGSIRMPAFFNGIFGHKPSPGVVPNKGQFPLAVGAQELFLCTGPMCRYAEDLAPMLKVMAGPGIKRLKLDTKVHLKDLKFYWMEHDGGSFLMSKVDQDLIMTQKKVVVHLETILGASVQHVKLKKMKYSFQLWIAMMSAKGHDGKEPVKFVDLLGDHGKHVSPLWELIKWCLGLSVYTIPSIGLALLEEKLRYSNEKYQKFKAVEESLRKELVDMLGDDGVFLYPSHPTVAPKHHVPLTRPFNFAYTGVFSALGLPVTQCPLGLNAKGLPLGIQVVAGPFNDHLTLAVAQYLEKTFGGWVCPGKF

[7] = molecular target: T5, FAAH in the brain (Mus musculus, UniProt O08914); assay: Competitive ABPP with FP-rhodamine, brain of treated mice; assay type: in vivo; details: for inactivation of FAAH in the brain: time course 1 to 24 hrs
T5 sequence (O08914 1-579): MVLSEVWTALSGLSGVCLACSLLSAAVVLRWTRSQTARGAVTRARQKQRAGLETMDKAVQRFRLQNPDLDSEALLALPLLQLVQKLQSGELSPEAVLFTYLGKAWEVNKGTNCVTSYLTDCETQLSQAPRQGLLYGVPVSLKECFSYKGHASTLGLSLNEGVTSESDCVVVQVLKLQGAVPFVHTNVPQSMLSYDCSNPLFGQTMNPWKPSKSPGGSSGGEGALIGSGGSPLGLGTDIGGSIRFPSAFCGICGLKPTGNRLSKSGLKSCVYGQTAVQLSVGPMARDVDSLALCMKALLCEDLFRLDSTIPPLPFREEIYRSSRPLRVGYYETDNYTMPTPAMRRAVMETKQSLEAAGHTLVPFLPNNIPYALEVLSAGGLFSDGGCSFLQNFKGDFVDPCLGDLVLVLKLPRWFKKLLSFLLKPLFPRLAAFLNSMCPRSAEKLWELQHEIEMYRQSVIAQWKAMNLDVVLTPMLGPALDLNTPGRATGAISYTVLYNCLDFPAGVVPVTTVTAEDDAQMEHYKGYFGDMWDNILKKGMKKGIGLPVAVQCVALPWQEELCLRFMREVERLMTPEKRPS

[8] = system: brain and liver levels of AEA, PEA, OEA, 2-AG; assay: Tissue levels of FAAH substrates; assay type: in vivo, mice
[9] = system: FAAH activity and NAEs in brain, blood leukocytes/plasma, liver; assay: FAAH activity and NAE levels in tissues and blood of treated rats; assay type: in vivo, rat; details: 4 hr
[10] = system: liver serine hydrolases (carboxylesterases); assay: Competitive ABPP with FP-rhodamine, liver of treated mice; assay type: in vivo; details: 10 mg/kg, i.p., 2 hr
[11] = system: brain and liver proteomes; assay: CC-ABPP of in vivo protein targets of alkyne analogues; details: 10 mg/kg, i.p., 2 hr, FAAH(+/+) and (-/-) mice
Summary of the method: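 Alkyne-tagged test compound given i.p. at 10 mg/kg to FAAH(+/+) and FAAH(-/-) mice; vehicle-treated mice of both genotypes served as controls. After 2 hr, mice were sacrificed and brain and liver proteomes collected. Proteomes were conjugated to a rhodamine-azide tag under click-chemistry conditions and resolved by gel with in-gel fluorescence scanning. FAAH was assigned as the 60 kDa band missing in FAAH(-/-) mice.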

Q: How did the “effect on mechanical allodynia in rats not treated with PF-3845” value [1] turn out when Cc1c(C(=O)NN2CCCCC2)nn(-c2ccc(Cl)cc2Cl)c1-c1ccc(Cl)cc1 [SR141716, reference compound] was run?
A: neither the CB1 nor CB2 antagonist displayed significant effects

Q: O=C(Nc1cccnc1)N1CCC(Cc2cccc(Oc3ccc(C(F)(F)F)cn3)c2)CC1 [PF-3845] was tested. Which kinact [2] did it give?
A: 0.0033 ± 0.0002 s⁻¹

Q: What about the kinact/KI [2] of the same compound?
A: 14300 M⁻¹ s⁻¹

Q: What about the improvement in potency ([2]; PF-3845 versus PF-750 (structure comparison)) of the same compound?
A: ~20 fold

Q: And the “fold higher kinact/Ki value for FAAH” value ([2]; compared to PF-750 or URB597)?
A: 10-20 fold

Q: And the kinact/KI [3]?
A: 12600 M⁻¹ s⁻¹

Q: And the kinact/KI [4]?
A: 3900 ± 780 M⁻¹ s⁻¹

Q: And the kinact/KI [5]?
A: 13300 M⁻¹ s⁻¹

Q: What about the IC50 [6] of the same compound?
A: > 10 µM

Q: What about the “inhibition of other FP-reactive serine hydrolases in brain” value ([7]; 10 mg/kg, i.p., mice) of the same compound?
A: none of the other FP-reactive serine hydrolases in this tissue were inhibited

Q: And the “inactivation of FAAH in the brain” value ([7]; 10 mg/kg, i.p., mice)?
A: rapid and complete inactivation of FAAH in the brain

Q: What about the inhibition at 10 mg/kg ([7]; mouse, ip, read-out: brain FAAH inhibited at 24 hr) of the same compound?
A: > 75%

Q: And the “levels of 2-AG in brain or liver” value ([8]; 10 mg/kg, i.p., mice)?
A: did not show changes

Q: And the “elevations in brain levels of AEA (and other NAEs PEA, OEA)” value ([8]; 10 mg/kg, i.p., mice, brain)?
A: > 10 fold

Q: What about the “time NAE elevations maintained at maximal levels (up to)” value ([8]; 10 mg/kg, i.p., mice, brain) of the same compound?
A: 7 to 12 h

Q: What about the “time of peak elevation in NAEs” value ([8]; 10 mg/kg, i.p., mice, brain) of the same compound?
A: ~3 h

Q: What about the “AEA, PEA, OEA levels at 24 hrs post-treatment” value ([8]; 10 mg/kg, i.p., mice, brain, 24 hrs) of the same compound?
A: significant elevations

Q: What about the “AEA, PEA and OEA levels in liver tissue” value ([8]; 10 mg/kg, i.p., mice, liver) of the same compound?
A: significant elevations

Q: What about the “endocannabinoid (AEA or 2-AG) levels in FAAH(-/-) mice” value ([8]; FAAH(-/-) mice) of the same compound?
A: did not alter

Q: What about the “duration of high AEA elevations” value ([8]; mice) of the same compound?
A: at least 7 hrs

Q: And the “efficacy in CFA model at 1 mg/kg” value ([1]; 1 mg/kg p.o., 4 hr)?
A: efficacy was not observed

Q: What about the “inhibition of mechanical allodynia, time course 2-8 hrs” value ([1]; 10 mg/kg, p.o., 2-8 hrs post-administration) of the same compound?
A: significant inhibition of mechanical allodynia at all time points tested

Q: What about the “minimum effective dose (MED), inhibition of mechanical allodynia” value ([1]; p.o., 1-30 mg/kg, rats, 4 hr post-dosing) of the same compound?
A: 3 mg/kg

Q: And the “inhibition of pain responses at 10 and 30 mg/kg” value ([1]; p.o., 10 and 30 mg/kg, versus naproxen 10 mg/kg p.o.)?
A: equivalent, if not greater degree than the nonsteroidal anti-inflammatory drug naproxen

Q: And the “blockade of FAAH activity at 1 mg/kg” value ([9]; 1 mg/kg p.o.)?
A: near-complete blockade of FAAH activity

Q: And the “elevations in AEA at 1 mg/kg” value ([9]; 1 mg/kg p.o.)?
A: close to maximal elevations in AEA

Q: What about the “increase of OEA and PEA in brain” value ([9]; p.o., brain) of the same compound?
A: ~10 fold

Q: And the “maximal elevation of AEA in brain and plasma” value ([9]; p.o., brain and plasma)?
A: ~10 fold

Q: And the “increase of OEA and PEA in plasma” value ([9]; p.o., plasma)?
A: ~3 fold

Q: Which results are given for NC(=O)c1cccc(-c2cccc(OC(=O)NC3CCCCC3)c2)c1 [URB597, cyclohexyl carbamic acid 3′-carbamoyl-biphenyl-3-yl ester, reference compound]?
A: inhibition of other FP-reactive serine hydrolases in brain ([7]; 10 mg/kg, i.p., mice): none of the other FP-reactive serine hydrolases in this tissue were inhibited; brain FAAH activity at 24 hr ([7]; 10 mg/kg, i.p., mice, 24 hr): nearly wild type levels of brain FAAH activity; inactivation of FAAH in the brain ([7]; 10 mg/kg, i.p., mice): rapid and complete inactivation of FAAH in the brain; blockade of FP-labeling of additional liver serine hydrolases [10]: blocked FP-labeling of several additional liver serine hydrolases; time by which AEA levels return to near-baseline ([8]; 10 mg/kg, i.p., mice, brain): up to 7 hrs

Q: SR144528 [reference compound] was tested. Which “effect on mechanical allodynia in rats not treated with PF-3845” value [1] did it give?
A: neither the CB1 nor CB2 antagonist displayed significant effects

Q: How did the “proteins labeled in brain (CC-ABPP)” value ([11]; brain) turn out when C#CCCCCCCCCCNC(=O)Oc1cccc(-c2cccc(C(N)=O)c2)c1 [JP104] was run?
A: selectively reacted with a single protein in mouse brain

Q: And the “proteins labeled in liver (CC-ABPP)” value ([11]; liver)?
A: labeling a number of proteins that were found in both FAAH(+/+) and (-/-) mice
